The first experiment deals with T1, Autoinducer-2 kinase (Salmonella typhimurium (strain LT2 / SGSC1412 / ATCC 700720)) (UniProt Q8ZKQ6).
T1 sequence (whole entry): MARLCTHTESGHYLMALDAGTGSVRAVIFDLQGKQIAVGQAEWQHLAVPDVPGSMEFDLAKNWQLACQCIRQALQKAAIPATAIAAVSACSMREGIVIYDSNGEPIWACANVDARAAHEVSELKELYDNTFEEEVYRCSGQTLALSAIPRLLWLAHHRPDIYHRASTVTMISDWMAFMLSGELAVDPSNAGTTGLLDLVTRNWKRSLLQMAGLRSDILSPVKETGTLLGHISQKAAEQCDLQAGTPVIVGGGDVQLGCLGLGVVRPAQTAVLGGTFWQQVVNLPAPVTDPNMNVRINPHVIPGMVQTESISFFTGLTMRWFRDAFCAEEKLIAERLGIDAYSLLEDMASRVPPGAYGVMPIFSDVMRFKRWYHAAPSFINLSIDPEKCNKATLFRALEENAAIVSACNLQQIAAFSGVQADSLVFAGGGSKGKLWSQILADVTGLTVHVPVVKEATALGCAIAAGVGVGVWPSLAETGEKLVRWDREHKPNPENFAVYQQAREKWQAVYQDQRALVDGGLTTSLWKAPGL
The experiment in a line: Inhibition of Salmonella typhimurium LsrK expressed in Escherichia coli MET1158 at 200 uM using (S)-DPD as substrate after 15 mins by Kinase Glo luminescence assay relative to control. Particulars: Salmonella enterica subsp. enterica serovar Typhimurium. An outline of the steps: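 Compound at 200 µM in triplicate with 300 nM LsrK, 300 µM (S)-DPD and 100 µM ATP in 25 mM triethanolamine pH 7.4, 200 µM MgCl2, 0.1 mg/mL BSA; 15 min incubation, then Kinase Glo reagent; luminescence read after 30 min; percent inhibition.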
Chain of Glycerol kinase (Escherichia coli (strain K12)) (P0A6F3 whole entry): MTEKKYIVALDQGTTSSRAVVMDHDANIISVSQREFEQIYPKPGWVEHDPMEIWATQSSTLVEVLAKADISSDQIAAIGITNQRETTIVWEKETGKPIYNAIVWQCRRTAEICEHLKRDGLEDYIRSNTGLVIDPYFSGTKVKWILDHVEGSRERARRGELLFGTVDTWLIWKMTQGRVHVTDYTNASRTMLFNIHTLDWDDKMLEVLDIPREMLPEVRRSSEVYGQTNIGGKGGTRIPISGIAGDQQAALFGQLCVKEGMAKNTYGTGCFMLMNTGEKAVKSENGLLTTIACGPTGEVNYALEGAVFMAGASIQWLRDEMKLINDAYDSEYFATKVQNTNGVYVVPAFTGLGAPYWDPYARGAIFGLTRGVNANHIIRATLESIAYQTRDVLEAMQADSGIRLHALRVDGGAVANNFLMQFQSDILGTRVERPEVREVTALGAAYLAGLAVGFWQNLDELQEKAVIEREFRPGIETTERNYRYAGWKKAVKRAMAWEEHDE
Molecule `c1c(C23CC4CC(CC(C4)C2)C3)n[nH]c1C1COC2(CCCCC2)O1` (stereo not given) yielded an inhibition of 0%. The molecule `OCC(O)c1cc(-c2cccs2)nc(-c2cccc(F)c2)n1` (stereo not given) had an inhibition of 19.8%. `Cc1nc(C2CC2)cc(C2COC3(CCCCC3)O2)c1C(=O)O` (stereo not given) had an inhibition of 6.26%. As to `c1coc(-c2cc(C3COC4(CCCCC4)O3)[nH]n2)c1` (stereo not given), the inhibition amounted to 43.5%. On to `OCC(O)c1cc(C2CC2)nc(-c2ccccn2)n1` (stereo not given), for which the inhibition was determined as 2.94%. The molecule `OCC(O)c1cc(-c2cccs2)n[nH]1` (stereo not given) returned an inhibition of 0%.

As for `c1ccc(-c2cc(C3COC4(CCCCC4)O3)n(C3CCCC3)n2)cc1` (stereo not given), the inhibition came out at 0%. `CCCc1nc(-c2cccs2)cc(C2COC3(CCCCC3)O2)n1` (stereo not given) returned an inhibition of 0.96%.

`Cc1cccc(-c2cc(C3COC4(CCCCC4)O3)n(C)n2)c1` (stereo not given) had an inhibition of 1.07%. Consider `Cn1nc(-c2ccccc2)cc1C1COC2(CCCCC2)O1` (stereo not given), for which the inhibition came out at 78%.

`OCC(O)c1cc(-c2ccccc2)n[nH]1` (stereo not given) yielded an inhibition of 0%. As for `Cn1nc(C2CC2)cc1C(O)CO` (stereo not given), the inhibition was found to be 0%. `Cc1nc(C2CC2)cc(C(O)CO)c1C(=O)O` (stereo not given) displayed an inhibition of 1.33%. Turning to `OCC(O)c1cc(C2CC2)n[nH]1` (stereo not given), the inhibition is 0%.

Regarding `OCC(O)c1cc(C2CCCC2)n[nH]1` (stereo not given), the inhibition turned out to be 0%. In turn, `CC(=O)N1CCC2(CC1)OCC(c1cc(-c3ccccc3)nn1C)O2` (stereo not given) returned an inhibition of 2.07%. In turn, `Cn1nc(-c2ccccc2)cc1C1COC2(CCOCC2)O1` (stereo not given) registered an inhibition of 31.1%. Regarding `Cn1nc(C2CCCC2)cc1C1COC2(CCCCC2)O1` (stereo not given), the inhibition was 0%. With `Cn1nc(-c2cccc(C#N)c2)cc1C1COC2(CCCCC2)O1` (stereo not given), the inhibition was 0%.

As to `CCOC(=O)c1c(C2COC3(CCCCC3)O2)cc(C2CC2)nc1C` (stereo not given), the inhibition amounted to 0.36%. Regarding `c1c(C2CC2)n[nH]c1C1COC2(CCCCC2)O1` (stereo not given), the inhibition stood at 1.47%. Turning to `Cn1nc(C2CC2)cc1C1COC2(CCCCC2)O1` (stereo not given), the inhibition came to 0%. Molecule `c1ccc2cc(C3COC4(CCCCC4)O3)ncc2c1` (stereo not given) displayed an inhibition of 14.9%. Still for that read-out and setting: under `Cc1nc2cc(C3COC4(CCCCC4)O3)ncc2s1` (stereo not given) stands 6.32%; under `Cn1nc(-c2cc3ccccc3[nH]2)cc1C1COC2(CCCCC2)O1` (stereo not given), 4.38%; under `Cn1nc(-c2cccnc2)cc1C1COC2(CCCCC2)O1` (stereo not given), 4.92%. Molecule `OCC(O)c1cc(-c2ccccc2)nc(C2CC2)n1` (stereo not given) came in with an inhibition of 24.5%. Molecule `Cn1nc(-c2cc(F)cc(Cl)c2)cc1C1COC2(CCCCC2)O1` (stereo not given) yielded an inhibition of 4.42%. On to `Cn1nc(C23CC4CC(CC(C4)C2)C3)cc1C(O)CO` (stereo not given), for which the inhibition is 0%. Same read-out and setting: the figure for `c1ccc(-c2nc(C3CC3)cc(C3COC4(CCCCC4)O3)n2)cc1` (stereo not given) is 0.76%. On the same count and under the same terms, under `CCCc1nc(-c2cccs2)cc(C(O)CO)n1` (stereo not given) stands 47.8%; under `Cc1ccc2cnc(C(O)CO)cc2c1` (stereo not given), 0.4%; under `Fc1cccc(-c2nc(-c3cccs3)cc(C3COC4(CCCCC4)O3)n2)c1` (stereo not given), 0.2%. `CCOC(=O)c1c(C2COC3(CCCCC3)O2)cc(-c2ccccc2)nc1C` (stereo not given) had an inhibition of 0.1%. On the same count and under the same terms, the figure for `CC(C)c1cc(C2COC3(CCCCC3)O2)[nH]n1` (stereo not given) is 7.14%. Regarding `c1ccc(-c2cc(C3COC4(CCCCC4)O3)n(C3CC3)n2)cc1` (stereo not given), the inhibition came out at 0%. The same measure, in the same setting: under `OCC(O)c1cc2ccccc2cn1` (stereo not given) stands 0.48%; under `CC(C)c1cc(C(O)CO)n(C)n1` (stereo not given), 0%; under `CCn1nc(-c2ccccc2)cc1C1COC2(CCCCC2)O1` (stereo not given), 0%. Consider `Oc1ccc2cc(C3COC4(CCCCC4)O3)ncc2c1` (stereo not given), for which the inhibition is 28.6%. In turn, `Cc1nc(-c2ccccc2)cc(C2COC3(CCCCC3)O2)n1` (stereo not given) returned an inhibition of 9.41%. `OCC(O)c1cc2ccoc2cn1` (stereo not given) registered an inhibition of 2.07%.

Molecule `c1cc2cc(C3COC4(CCCCC4)O3)ncc2s1` (stereo not given) gave an inhibition of 11.1%. Molecule `Cc1nc(-c2ccccc2)cc(C(O)CO)c1C(=O)O` (stereo not given) came in with an inhibition of 0.81%. For `CC(C)n1nc(-c2ccccc2)cc1C1COC2(CCCCC2)O1` (stereo not given), the inhibition amounted to 0%. `Cc1cc(-c2ccccc2)nn1C` returned an inhibition of 2.01%. On the same count and under the same terms, under `Cn1nc(-c2ccco2)cc1C1COC2(CCCCC2)O1` (stereo not given) stands 51.6%; under `CC(C)c1cc(C(O)CO)[nH]n1` (stereo not given), 0%.

In the case of `c1cc2cc(C3COC4(CCCCC4)O3)ncc2o1` (stereo not given), the inhibition is 5.75%. For the molecule `N#CCCn1nc(-c2ccccc2)cc1C1COC2(CCCCC2)O1` (stereo not given), the inhibition was determined as 0%. Consider `c1ccc(-c2nc(C3CC3)cc(C3COC4(CCCCC4)O3)n2)nc1` (stereo not given), for which the inhibition was 21.2%.

For `Cn1nc(-c2ccccc2)cc1C(O)CO` (stereo not given), the inhibition was determined as 0%.

`c1csc(-c2cc(C3COC4(CCCCC4)O3)[nH]n2)c1` (stereo not given) displayed an inhibition of 26.5%. In the case of `Cn1nc(-c2ccccc2)cc1C1COC2(CCCCCC2)O1` (stereo not given), the inhibition was 0%.

The molecule `Cn1nc(C2CCCCC2)cc1C1COC2(CCCCC2)O1` (stereo not given) registered an inhibition of 1.51%. For `Fc1cccc2cnc(C3COC4(CCCCC4)O3)cc12` (stereo not given), the inhibition was determined as 1.76%. For `Cn1nc(C2CCCC2)cc1C(O)CO` (stereo not given), the inhibition is 0%. As to `c1ccc(-c2cc(C3COC4(CCCCC4)O3)[nH]n2)cc1` (stereo not given), the inhibition worked out at 53.6%.

Regarding `OCC(O)c1cc2ccsc2cn1` (stereo not given), the inhibition came out at 0.17%. `OCC(O)c1cc(-c2ccco2)n[nH]1` (stereo not given): the inhibition worked out at 0%. Molecule `c1ccc(-c2cc(C3COC4(CCCCC4)O3)n(-c3ccccc3)n2)cc1` (stereo not given) had an inhibition of 0%. As for `Cn1nc(-c2cccs2)cc1C1COC2(CCCCC2)O1` (stereo not given), the inhibition was 0%. In turn, `Cc1nc(-c2ccccc2)cc(C2COC3(CCCCC3)O2)c1C(=O)O` (stereo not given) returned an inhibition of 0%.

`CN(C)c1ccc(-c2cc(C3COC4(CCCCC4)O3)n(C)n2)cc1` (stereo not given) yielded an inhibition of 0.19%. `Cc1ccc2cnc(C3COC4(CCCCC4)O3)cc2c1` (stereo not given): the inhibition turned out to be 1.66%. On the same count and under the same terms, the figure for `OCC(O)c1cc2c(F)cccc2cn1` (stereo not given) is 0.65%. On to `Cn1nc(-c2ccon2)cc1C1COC2(CCCCC2)O1` (stereo not given), for which the inhibition stood at 9.83%. In the case of `Cc1nc(-c2ccccc2)cc(C(O)CO)n1` (stereo not given), the inhibition is 0.22%. Consider `Cn1nc(C23CC4CC(CC(C4)C2)C3)cc1C1COC2(CCCCC2)O1` (stereo not given), for which the inhibition was determined as 0%.

In turn, `Cn1nc(-c2cccs2)cc1C(O)CO` (stereo not given) displayed an inhibition of 0%.

Turning to `CC(C)c1cc(C2COC3(CCCCC3)O2)n(C)n1` (stereo not given), the inhibition came to 0%.

`c1ccc(-c2cc(C3COC4(CCCCC4)O3)nc(C3CC3)n2)cc1` (stereo not given) showed an inhibition of 15.2%. For `c1c(C2CCCC2)n[nH]c1C1COC2(CCCCC2)O1` (stereo not given), the inhibition turned out to be 0%. `OCC(O)c1cc(C2CC2)nc(-c2ccccc2)n1` (stereo not given) returned an inhibition of 21.6%.

`Cn1nc(-c2ccccc2)cc1C1COC2(CCCC2)O1` (stereo not given) displayed an inhibition of 5.56%.

As for `OCC(O)c1cc(C23CC4CC(CC(C4)C2)C3)n[nH]1` (stereo not given), the inhibition worked out at 0%. Molecule `OCC(O)c1cc2ccc(O)cc2cn1` (stereo not given) had an inhibition of 1.67%.

As to `Cc1nc2cnc(C(O)CO)cc2s1` (stereo not given), the inhibition was 0.1%.

`Cn1nc(-c2ccco2)cc1C(O)CO` (stereo not given) had an inhibition of 0%.

The target in a further experiment is T2, Autoinducer-2 kinase (Salmonella typhimurium (strain LT2 / SGSC1412 / ATCC 700720), UniProt Q8ZKQ6).
T2 sequence (Q8ZKQ6 whole entry): T1 sequence (whole entry)
Put plainly: Inhibition of Salmonella typhimurium LsrK expressed in Escherichia coli MET1158 using (S)-DPD as substrate after 15 mins by Kinase Glo luminescence assay.
Conditions: not given
Also on record: species or system Salmonella enterica subsp. enterica serovar Typhimurium. In outline:
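Dose-response at 6 concentrations (25–500 µM); 300 nM LsrK, 300 µM (S)-DPD, 100 µM ATP in 25 mM triethanolamine pH 7.4, 200 µM MgCl2, 0.1 mg/mL BSA plus Triton X-100; 15 min, Kinase Glo readout after 30 min; IC50 by four-parameter logistic fit; mean ±SD of two independent experiments (n = 4).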
Take `c1coc(-c2cc(C3COC4(CCCCC4)O3)[nH]n2)c1` (stereo not given): the IC50 is 384 µM. Molecule `Cn1nc(-c2ccccc2)cc1C1COC2(CCCCC2)O1` (stereo not given) had an IC50 of 119 µM. As for `Cn1nc(-c2ccco2)cc1C1COC2(CCCCC2)O1` (stereo not given), the IC50 is 284 µM. The same measure, in the same setting: the figure for `c1ccc(-c2cc(C3COC4(CCCCC4)O3)[nH]n2)cc1` (stereo not given) is 475 µM.

For another experiment, the target named is Glycerol kinase (Escherichia coli (strain K12)) (UniProt P0A6F3). Put plainly: Inhibition of Escherichia coli K12 glycerokinase at 25 to 500 uM using glycerol as substrate after 15 mins by Kinase Glo luminescence assay. The conditions noted are these: Escherichia coli K-12. In outline:
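E. coli glycerokinase 0.3 U/mL with 300 µM glycerol, then 100 µM ATP; run as the LsrK protocol (triethanolamine pH 7.4 buffer, 15 min incubation, Kinase Glo luminescence read after 30 min).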
`c1coc(-c2cc(C3COC4(CCCCC4)O3)[nH]n2)c1` (stereo not given): the inhibition result is “Dose-dependent effect”. Turning to `Cn1nc(-c2ccco2)cc1C1COC2(CCCCC2)O1` (stereo not given), the inhibition result was “Dose-dependent effect”.
